Measurements from ChEMBL document CHEMBL4118130, “Modular synthesis of new C-aryl-nucleosides and their anti-CML activity” (Bioorg Med Chem Lett, 2018).
Calls of active or inactive are those of the source. The rule behind the calls is not given here.

Legend:
[1] = tested on: K562; experiment: Cytotoxicity in drug sensitive human K562 cells assessed as reduction in cell viability at 10 uM incubated for 48 hrs by XTT assay relative to imatinib; assay type: functional
[2] = tested on: K562; experiment: Cytotoxicity in drug sensitive human K562 cells assessed as reduction cell viability incubated for 48 hrs by XTT assay; assay type: functional, cell-based; conditions: for IC50: K562, 48 h
Method in brief: (§1)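 K562-S (imatinib-sensitive) or K562-R (imatinib-resistant) CML cells were exposed to a range of concentrations for 48 h. Viability was read by XTT, and the IC50 was derived from the dose-response.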

[3] = tested on: K-562R; experiment: Cytotoxicity in imatinib-resistant human K562R cells assessed as reduction cell viability incubated for 48 hrs by XTT assay; assay type: functional, cell-based; method in brief: as §1
[4] = tested on: K562; experiment: Induction of apoptosis in drug sensitive human K562 cells assessed as induction of caspase-3 cleavage after 24 hrs by Western blot method; assay type: functional, cell-based
Method in brief: (§2)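 Cell lysates were probed by western blot for procaspase 3 and for PARP, its preferred substrate, in K562-S and K562-R cells. Cleavage was scored after 6 h and 24 h of treatment.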

[5] = tested on: K562; experiment: Induction of apoptosis in drug sensitive human K562 cells assessed as induction of caspase-3 cleavage after 6 hrs by Western blot method; assay type: functional, cell-based; method in brief: as §2
[6] = tested on: K-562R; experiment: Induction of apoptosis in imatinib-resistant human K562R cells assessed as induction of PARP cleavage after 6 hrs by Western blot method; assay type: functional, cell-based; method in brief: as §2
[7] = tested on: K-562R; experiment: Inhibition of autophagy in imatinib-resistant human K562R cells assessed as reduction in LC3-II accumulation by Western blot method; assay type: functional, cell-based
Method in brief: (§3)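 Western blot of LC3 lipidation and cleavage, scored as conversion of LC3-I to LC3-II, in K562-S and K562-R cells. Untreated cells served as the baseline for LC3-II accumulation.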

[8] = tested on: K-562R; experiment: Induction of apoptosis in imatinib-resistant human K562R cells assessed as induction of caspase-3 cleavage after 24 hrs by Western blot method; assay type: functional, cell-based; method in brief: as §2
[9] = tested on: K562; experiment: Inhibition of autophagy in drug sensitive human K562 cells assessed as reduction in LC3-II accumulation by Western blot method; assay type: functional, cell-based; method in brief: as §3
[10] = tested on: K562; experiment: Potency index, ratio of IC50 for AICAR to IC50 for test compound in drug sensitive human K562 cells assessed as reduction cell viability incubated for 48 hrs by XTT assay; assay type: functional
[11] = tested on: K-562R; experiment: Induction of apoptosis in imatinib-resistant human K562R cells assessed as induction of PARP cleavage after 24 hrs by Western blot method; assay type: functional, cell-based; method in brief: as §2
[12] = tested on: K-562R; experiment: Induction of apoptosis in imatinib-resistant human K562R cells assessed as induction of caspase-3 cleavage after 6 hrs by Western blot method; assay type: functional, cell-based; method in brief: as §2
[13] = tested on: K562; experiment: Induction of apoptosis in drug sensitive human K562 cells assessed as induction of PARP cleavage after 24 hrs by Western blot method; assay type: functional, cell-based; method in brief: as §2
[14] = tested on: K562; experiment: Induction of apoptosis in drug sensitive human K562 cells assessed as induction of PARP cleavage after 6 hrs by Western blot method; assay type: functional, cell-based; method in brief: as §2

Structure (SMILES) | Activity [1] | other results
COc1ccc(C#Cc2ccsc2)cc1[C@@H]1O[C@H](COC(C)=O)[C@@H](OC(C)=O)[C@H]1OC(C)=O | inactive | 
COc1ccc(C#Cc2ccc(F)cc2)cc1[C@@H]1O[C@H](CO)[C@@H](O)[C@H]1O | Active | 
COc1ccc(-c2ccccc2)cc1[C@@H]1O[C@H](CO)[C@@H](O)[C@H]1O | Active | 
COc1ccc(C#Cc2ccc(C)cc2)cc1[C@@H]1O[C@H](CO)[C@@H](O)[C@H]1O | Active | 
COc1ccc(C#Cc2ccc(F)cc2)cc1[C@@H]1O[C@H](COC(C)=O)[C@@H](OC(C)=O)[C@H]1OC(C)=O | Active | 
COc1ccc(-c2cccc3ccccc23)cc1[C@@H]1O[C@H](COC(C)=O)[C@@H](OC(C)=O)[C@H]1OC(C)=O | >30% | 
Cc1ccc(NC(=O)c2ccc(CN3CCN(C)CC3)cc2)cc1Nc1nccc(-c2cccnc2)n1 [IMATINIB] |  | IC50 [2]: 1.1 µM; IC50 [3]: > 50 µM
COc1ccc(C#Cc2ccc(OC)c([C@@H]3O[C@H](CO)[C@@H](O)[C@H]3O)c2)cc1 | Active | 
COc1ccc(-c2cccs2)cc1[C@@H]1O[C@H](CO)[C@@H](O)[C@H]1O | Active | 
COc1ccc(C#Cc2ccsc2)cc1[C@@H]1O[C@H](CO)[C@@H](O)[C@H]1O | Active | 
COc1ccc(-c2ccco2)cc1[C@@H]1O[C@H](CO)[C@@H](O)[C@H]1O | Active | 
COc1ccc(C#Cc2ccccc2)cc1[C@@H]1O[C@H](COC(C)=O)[C@@H](OC(C)=O)[C@H]1OC(C)=O | inactive | 
COc1ccc(C#Cc2ccccc2)cc1[C@@H]1O[C@H](CO)[C@@H](O)[C@H]1O | Active | 
COc1ccc(-c2ccc3[nH]ccc3c2)cc1[C@@H]1O[C@H](COC(C)=O)[C@@H](OC(C)=O)[C@H]1OC(C)=O | Active | 
COc1ccc(-c2ccc3[nH]ccc3c2)cc1[C@@H]1O[C@H](CO)[C@@H](O)[C@H]1O | Active | 
COc1ccc(-c2cccn2C)cc1[C@@H]1O[C@H](CO)[C@@H](O)[C@H]1O | Active | 
COc1ccc(-c2ccccc2)cc1[C@@H]1O[C@H](COC(C)=O)[C@@H](OC(C)=O)[C@H]1OC(C)=O | Active | 
COc1ccc(-c2cc3ccccc3s2)cc1[C@@H]1O[C@H](CO)[C@@H](O)[C@H]1O | 16% | 
COc1ccc(-c2cccs2)cc1[C@@H]1O[C@H](COC(C)=O)[C@@H](OC(C)=O)[C@H]1OC(C)=O | >30% | 
COc1ccc(-c2ccc(C)cc2)cc1[C@@H]1O[C@H](COC(C)=O)[C@@H](OC(C)=O)[C@H]1OC(C)=O | Active | 
COc1ccc(-c2cccn2C)cc1[C@@H]1O[C@H](COC(C)=O)[C@@H](OC(C)=O)[C@H]1OC(C)=O | Active | 
NC(=O)c1ncn([C@@H]2O[C@H](CO)[C@@H](O)[C@H]2O)c1N [ACADESINE] |  | IC50 [3]: 800 µM
COc1ccc(-c2cccc3ccccc23)cc1[C@@H]1O[C@H](CO)[C@@H](O)[C@H]1O | Active | 
COc1ccc(C#Cc2ccc(C)cc2)cc1[C@@H]1O[C@H](COC(C)=O)[C@@H](OC(C)=O)[C@H]1OC(C)=O | Active | 
COc1ccc(-c2ccco2)cc1[C@@H]1O[C@H](COC(C)=O)[C@@H](OC(C)=O)[C@H]1OC(C)=O | Active | 
COc1ccc(-c2ccc(C)cc2)cc1[C@@H]1O[C@H](CO)[C@@H](O)[C@H]1O | Active | 
COc1ccc(C#Cc2ccc(OC)c([C@@H]3O[C@H](COC(C)=O)[C@@H](OC(C)=O)[C@H]3OC(C)=O)c2)cc1 | >30% | 
COc1ccc(-c2cc3ccccc3s2)cc1[C@@H]1O[C@H](COC(C)=O)[C@@H](OC(C)=O)[C@H]1OC(C)=O | >30 - 80% | Activity [4]: inactive; Activity [5]: inactive; Activity [2]: Dose-dependent effect; IC50 [2]: 4 µM; Activity [6]: inactive; inhibition [7]: Active; Activity [8]: inactive; inhibition [9]: Active; Ratio IC50 [10]: 200; Activity [11]: inactive; Activity [12]: inactive; Activity [13]: inactive; IC50 [3]: 2.9 µM; Activity [14]: inactive
